Source: ChEMBL document CHEMBL1141720, “A study of the structure-activity relationship of GABA(A)-benzodiazepine receptor bivalent ligands by conformational analysis with low temperature NMR and X-ray analysis” (Bioorg Med Chem, 2008)

Assays:
Type in all cases: cell-based
[1] = target: GABA A receptor alpha-4/beta-3/gamma-2 (Homo sapiens, UniProt P18507+P28472+P48169); assay: Displacement of [3H]flunitrazepam from human recombinant GABAA alpha-4-beta-3-gamma-2 receptor expressed in HEK293 cells
Outline: (§1)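 Membranes from the receptor-expressing cells were harvested in hypotonic 50 mM Tris-acetate, pH 7.4 at 4°C. They were incubated with [3H]flunitrazepam in 0.5 mL for 1 h at 4°C. Nonspecific binding was taken with 100 μM diazepam. Reactions were filtered onto 0.3% polyethyleneimine-treated GF/C filters, washed three times with ice-cold buffer, and counted by liquid scintillation. Protein was measured by Bio-Rad assay against a BSA standard.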

[2] = target: T1, GABA-A receptor; alpha-1/beta-3/gamma-2 (Homo sapiens, UniProt P14867+P18507+P28472); assay: Displacement of [3H]flunitrazepam from human recombinant GABAA alpha-1-beta-3-gamma-2 receptor expressed in HEK293 cells; outline: as §1
T1 sequence (P14867 whole entry): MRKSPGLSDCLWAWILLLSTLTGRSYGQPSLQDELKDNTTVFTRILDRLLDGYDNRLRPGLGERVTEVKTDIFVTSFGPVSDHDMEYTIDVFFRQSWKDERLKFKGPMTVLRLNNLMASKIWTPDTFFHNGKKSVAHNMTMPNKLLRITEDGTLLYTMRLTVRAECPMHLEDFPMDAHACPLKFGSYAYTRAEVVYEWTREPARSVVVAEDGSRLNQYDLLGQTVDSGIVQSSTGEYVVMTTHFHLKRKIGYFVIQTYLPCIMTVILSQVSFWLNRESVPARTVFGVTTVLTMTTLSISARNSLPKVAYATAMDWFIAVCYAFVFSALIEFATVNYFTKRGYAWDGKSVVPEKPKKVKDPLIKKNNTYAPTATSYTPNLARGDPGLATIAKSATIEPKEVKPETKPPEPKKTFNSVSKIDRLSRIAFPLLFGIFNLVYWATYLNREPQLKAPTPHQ
T1 sequence (P18507 whole entry): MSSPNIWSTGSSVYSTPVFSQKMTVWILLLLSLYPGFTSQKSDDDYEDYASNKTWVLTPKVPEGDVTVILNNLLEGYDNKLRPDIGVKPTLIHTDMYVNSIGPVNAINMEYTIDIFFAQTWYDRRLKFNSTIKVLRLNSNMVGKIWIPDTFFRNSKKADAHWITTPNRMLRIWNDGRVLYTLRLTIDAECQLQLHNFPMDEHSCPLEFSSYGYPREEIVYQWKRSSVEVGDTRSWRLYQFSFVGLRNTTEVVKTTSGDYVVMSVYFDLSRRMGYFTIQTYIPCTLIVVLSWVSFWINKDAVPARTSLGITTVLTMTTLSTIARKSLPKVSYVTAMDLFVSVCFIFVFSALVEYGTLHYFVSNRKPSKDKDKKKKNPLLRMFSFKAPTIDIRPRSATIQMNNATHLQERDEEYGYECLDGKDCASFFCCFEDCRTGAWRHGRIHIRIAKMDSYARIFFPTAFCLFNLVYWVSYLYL
T1 sequence (P28472 whole entry): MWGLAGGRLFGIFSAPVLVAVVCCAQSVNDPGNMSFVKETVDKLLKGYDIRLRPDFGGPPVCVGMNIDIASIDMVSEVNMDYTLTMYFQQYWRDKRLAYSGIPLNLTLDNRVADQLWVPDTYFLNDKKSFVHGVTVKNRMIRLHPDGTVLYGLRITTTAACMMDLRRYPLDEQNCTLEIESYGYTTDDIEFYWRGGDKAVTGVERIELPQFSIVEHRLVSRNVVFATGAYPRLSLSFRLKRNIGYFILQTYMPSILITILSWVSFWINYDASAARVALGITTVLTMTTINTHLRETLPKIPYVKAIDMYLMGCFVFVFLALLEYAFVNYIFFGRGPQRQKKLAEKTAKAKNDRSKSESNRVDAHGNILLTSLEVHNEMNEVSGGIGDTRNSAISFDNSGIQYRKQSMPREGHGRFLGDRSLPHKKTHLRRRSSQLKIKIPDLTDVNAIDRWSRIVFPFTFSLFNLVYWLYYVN

[3] = target: T2, GABA-A receptor; alpha-2/beta-3/gamma-2 (Homo sapiens, UniProt P18507+P28472+P47869); assay: Displacement of [3H]flunitrazepam from human recombinant GABAA alpha-2-beta-3-gamma-2 receptor expressed in HEK293 cells; outline: as §1
T2 sequence (P18507 whole entry): T1 sequence (P18507 whole entry)
T2 sequence (P28472 whole entry): T1 sequence (P28472 whole entry)
T2 sequence (P47869 whole entry): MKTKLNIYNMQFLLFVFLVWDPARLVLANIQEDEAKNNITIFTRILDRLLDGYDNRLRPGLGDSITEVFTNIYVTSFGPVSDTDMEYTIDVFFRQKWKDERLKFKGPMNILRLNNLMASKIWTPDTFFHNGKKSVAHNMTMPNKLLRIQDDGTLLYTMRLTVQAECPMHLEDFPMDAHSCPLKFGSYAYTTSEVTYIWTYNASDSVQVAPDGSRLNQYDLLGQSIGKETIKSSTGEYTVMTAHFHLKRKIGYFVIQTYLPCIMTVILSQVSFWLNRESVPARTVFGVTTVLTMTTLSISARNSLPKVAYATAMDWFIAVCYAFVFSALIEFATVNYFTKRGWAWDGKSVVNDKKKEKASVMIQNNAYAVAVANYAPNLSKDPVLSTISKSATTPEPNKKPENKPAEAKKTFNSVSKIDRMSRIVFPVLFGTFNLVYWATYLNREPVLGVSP

[4] = target: T3, Gamma-aminobutyric acid receptor subunit alpha-3 (Homo sapiens, UniProt P18507+P28472+P34903); assay: Displacement of [3H]flunitrazepam from human recombinant GABAA alpha-3-beta-3-gamma-2 receptor expressed in HEK293 cells; outline: as §1
T3 sequence (P34903 whole entry): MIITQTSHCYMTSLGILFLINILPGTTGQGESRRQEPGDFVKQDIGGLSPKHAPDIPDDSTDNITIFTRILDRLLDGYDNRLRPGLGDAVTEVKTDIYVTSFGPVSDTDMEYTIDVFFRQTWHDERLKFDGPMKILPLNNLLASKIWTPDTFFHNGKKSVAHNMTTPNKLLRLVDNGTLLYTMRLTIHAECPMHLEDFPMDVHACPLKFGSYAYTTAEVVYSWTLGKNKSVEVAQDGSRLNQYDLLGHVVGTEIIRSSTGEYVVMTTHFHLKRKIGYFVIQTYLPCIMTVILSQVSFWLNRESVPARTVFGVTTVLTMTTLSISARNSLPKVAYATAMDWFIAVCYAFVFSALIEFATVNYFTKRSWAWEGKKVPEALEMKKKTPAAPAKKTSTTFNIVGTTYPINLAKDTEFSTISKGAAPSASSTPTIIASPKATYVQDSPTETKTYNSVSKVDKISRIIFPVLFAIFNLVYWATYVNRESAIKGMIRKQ

[5] = target: T4, GABA-A receptor; alpha-5/beta-3/gamma-2 (Homo sapiens, UniProt P18507+P28472+P31644); assay: Displacement of [3H]flunitrazepam from human recombinant GABAA alpha-5-beta-3-gamma-2 receptor expressed in HEK293 cells; outline: as §1
T4 sequence (P18507 whole entry): T1 sequence (P18507 whole entry)
T4 sequence (P28472 whole entry): T1 sequence (P28472 whole entry)
T4 sequence (P31644 whole entry): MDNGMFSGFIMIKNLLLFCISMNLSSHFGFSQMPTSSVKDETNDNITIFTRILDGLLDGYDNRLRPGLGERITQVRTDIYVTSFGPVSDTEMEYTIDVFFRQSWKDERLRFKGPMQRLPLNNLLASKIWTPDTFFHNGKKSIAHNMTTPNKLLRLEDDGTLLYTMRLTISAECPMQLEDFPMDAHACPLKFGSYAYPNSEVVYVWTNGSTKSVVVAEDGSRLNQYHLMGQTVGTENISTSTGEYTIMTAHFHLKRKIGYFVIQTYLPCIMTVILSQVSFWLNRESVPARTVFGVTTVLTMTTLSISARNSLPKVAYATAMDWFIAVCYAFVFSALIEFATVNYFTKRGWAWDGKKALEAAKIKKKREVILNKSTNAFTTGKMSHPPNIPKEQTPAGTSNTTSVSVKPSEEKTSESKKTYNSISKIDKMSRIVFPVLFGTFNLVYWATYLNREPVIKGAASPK

[6] = target: GABA-A receptor; alpha-6/beta-3/gamma-2 (Homo sapiens, UniProt P18507+P28472+Q16445); assay: Displacement of [3H]flunitrazepam from human recombinant GABAA alpha-6-beta-3-gamma-2 receptor expressed in HEK293 cells; outline: as §1
GABA-A receptor; alpha-6/beta-3/gamma-2, sequence (Q16445 whole entry, one chain of several): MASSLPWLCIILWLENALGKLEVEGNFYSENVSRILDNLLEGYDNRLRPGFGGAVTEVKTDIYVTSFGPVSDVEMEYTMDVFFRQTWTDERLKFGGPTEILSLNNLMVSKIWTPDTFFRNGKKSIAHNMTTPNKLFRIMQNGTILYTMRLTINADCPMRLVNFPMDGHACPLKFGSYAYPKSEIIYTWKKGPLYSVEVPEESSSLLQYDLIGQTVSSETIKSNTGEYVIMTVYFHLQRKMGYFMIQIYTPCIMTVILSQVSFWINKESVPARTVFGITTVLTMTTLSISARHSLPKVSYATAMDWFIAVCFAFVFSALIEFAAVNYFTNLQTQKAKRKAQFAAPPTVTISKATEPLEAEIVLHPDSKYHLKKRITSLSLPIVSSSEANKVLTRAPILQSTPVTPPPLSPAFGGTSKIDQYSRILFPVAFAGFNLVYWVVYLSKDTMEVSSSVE

GABA A receptor alpha-4/beta-3/gamma-2, sequence (P48169 whole entry, one chain of several): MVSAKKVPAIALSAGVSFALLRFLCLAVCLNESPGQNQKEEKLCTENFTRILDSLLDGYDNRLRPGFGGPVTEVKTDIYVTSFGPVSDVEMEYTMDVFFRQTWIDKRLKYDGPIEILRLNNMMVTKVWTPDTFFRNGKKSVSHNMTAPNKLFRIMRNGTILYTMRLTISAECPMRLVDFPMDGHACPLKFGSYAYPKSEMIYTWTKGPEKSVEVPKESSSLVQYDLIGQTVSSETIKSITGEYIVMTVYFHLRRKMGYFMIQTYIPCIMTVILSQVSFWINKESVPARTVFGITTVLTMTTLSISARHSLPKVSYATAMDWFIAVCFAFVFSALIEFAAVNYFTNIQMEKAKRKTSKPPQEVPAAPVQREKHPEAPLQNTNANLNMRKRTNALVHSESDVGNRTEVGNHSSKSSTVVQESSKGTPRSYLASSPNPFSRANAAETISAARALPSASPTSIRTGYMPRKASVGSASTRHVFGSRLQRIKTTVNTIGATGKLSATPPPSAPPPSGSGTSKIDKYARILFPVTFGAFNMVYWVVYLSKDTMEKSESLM

C#Cc1ccc2c(c1)C(=O)N(C)Cc1c(C(=O)OCC)ncn1-2
Ki [1]: 5.3 nM

CCc1ccc2c(c1)C(=O)N(C)Cc1c(C(=O)OCCCOC(=O)c3ncn4c3CN(C)C(=O)c3cc(CC)ccc3-4)ncn1-2
Ki [2]: 1850 nM
Ki [3]: 4700 nM
Ki [4]: 8550 nM
Ki [5]: 101 nM
Ki [6]: 5000 nM

C#Cc1ccc2c(c1)C(=O)N(C)Cc1c(C(=O)OCCCCCOC(=O)c3ncn4c3CN(C)C(=O)c3cc(C#C)ccc3-4)ncn1-2
Ki [2]: 231 nM
Ki [3]: 661 nM
Ki [4]: 2670 nM
Ki [5]: 5.4 nM
Ki [6]: 54.2 nM

C#Cc1ccc2c(c1)C(c1ccccc1)=NCc1c(C(=O)OCCOCCOC(=O)c3ncn4c3CN=C(c3ccccc3)c3cc(C#C)ccc3-4)ncn1-2
Ki [2]: 460 nM
Ki [3]: 5000 nM
Ki [5]: 5000 nM
Ki [6]: 5000 nM

C#Cc1ccc2c(c1)C(=O)N(C)Cc1c(C(=O)OCOCOC(=O)c3ncn4c3CN(C)C(=O)c3cc(C#C)ccc3-4)ncn1-2
Ki [2]: 3800 nM
Ki [3]: 2690 nM
Ki [4]: 1860 nM
Ki [5]: 76.1 nM

C#Cc1ccc2c(c1)C(c1ccccc1)=NCc1c(C(=O)OCCCOC(=O)c3ncn4c3CN=C(c3ccccc3)c3cc(C#C)ccc3-4)ncn1-2
Ki [2]: 236 nM
Ki [3]: 7.4 nM
Ki [4]: 272 nM
Ki [1]: > 5000 nM
Ki [5]: 194 nM
Ki [6]: > 5000 nM
